In publication PMC11190929 (ACS Omega, 2024):

Key:
MARK4 [1] = target: T1, MARK4 (Homo sapiens, UniProt Q96L34); assay: Fluorescence binding studies; details: for KSV: Stern-Volmer
T1 sequence (Q96L34 59-368): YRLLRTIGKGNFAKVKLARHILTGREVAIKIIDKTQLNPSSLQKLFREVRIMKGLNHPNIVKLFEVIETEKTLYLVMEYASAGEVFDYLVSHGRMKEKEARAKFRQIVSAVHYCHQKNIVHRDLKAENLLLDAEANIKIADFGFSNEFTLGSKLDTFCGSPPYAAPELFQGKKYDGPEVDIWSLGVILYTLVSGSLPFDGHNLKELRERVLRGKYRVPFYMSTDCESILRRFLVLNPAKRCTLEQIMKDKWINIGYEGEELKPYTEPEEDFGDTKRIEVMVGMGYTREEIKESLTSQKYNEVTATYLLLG
Summary of the method: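 Intrinsic fluorescence of recombinant MARK4 (4 μM) titrated with test compound at 0–15 μM. Excitation 280 nm, emission 300–400 nm, slit 10 nm, medium response. Quenching data fitted to the Stern–Volmer and modified Stern–Volmer equations to give binding constant Ka and number of binding sites n.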

MARK4 [2] = target: T1, MARK4; assay: ATPase enzyme inhibition assay; type: biochemical; details: for ATPase activity of MARK4: in the presence of compound
Summary of the method: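 MARK4 (residues 59–368), expressed in E. coli M15 and purified, at 6 μM with 20 μM ATP in 20 mM Tris pH 8.0. Incubated with test compound (0–120 μM) at 25 °C for 10–15 min. Phosphate detected with Biomol Green malachite-green reagent, absorbance 620 nm. IC50 computed with an online calculator.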

[3] = tested on: tau phosphorylation in SH-SY5Y cells; assay: Tau-phosphorylation assay; type: cell-based, human; details: compound at its enzyme IC50 concentration, 24 h
Summary of the method: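 SH-SY5Y neuroblastoma cells kept in 1:1 Eagle's MEM/F12 and plated in six-well plates, then incubated with test compound for 24 h. Cells were trypsinized, fixed and rinsed, then labelled with an anti-phospho-tau primary and an Alexa-647 conjugated secondary antibody. After washing and resuspension in FACS buffer, cells were analysed by flow cytometry.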

C3A cells [4] = assay: Annexin-V/PI staining; type: cell-based, human
Summary of the method: (§1)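 Cells were exposed to test compound or vehicle for 72 h, then trypsinized and washed 2–3 times in sterile PBS. They were stained with PI and Cy5-labelled annexin-V and analysed by flow cytometry. Positive cells were quantified from n = 3 biological replicates, with a t test against vehicle.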

C3A cells [5] = assay: Transwell cell migration assay, C3A; type: cell-based, human; details: 1/2 IC50, 24 h, vs vehicle control
Summary of the method: (§2)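 Serum-starved cells treated with test compound or vehicle for 24 h, then 50 × 10^3 cells/well placed in serum-free medium in the upper Boyden chamber (8.0 μm PET membrane). Lower chamber held complete medium with 10% FBS. Next day, non-migrated cells were swabbed off. Migrated cells were methanol-fixed, stained with 0.4% crystal violet in 25% methanol, and counted in 4–5 random fields.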

SNU-475 cells [6] = assay: Cell viability; type: cell-based; details: Homo sapiens, SNU-475, 72 h, read-out: IC50 (cell viability)
Summary of the method: (§3)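 Cells grown in Eagle's MEM with 10% FBS and 1% penicillin/streptomycin, seeded at 2000–3000 cells/well and left overnight. Treated with test compound 0–200 μM for 48–72 h. PrestoBlue HS (resazurin) added for about 45 min, fluorescence read at 560/590 nm. Percent viability relative to vehicle control plotted against dose.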

HEK293 cells = assay: Cytotoxicity on noncancerous HEK293 cells; type: cell-based, human; details: up to 200 μM
Summary of the method: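 HEK293 cells in RPMI 1640 medium, seeded at 2000–3000 cells/well and allowed to grow overnight. Exposed to test compound over 0–200 μM for 48–72 h. Resazurin-based PrestoBlue HS reagent applied about 45 min, fluorescence measured at excitation 560/emission 590 nm. Viability expressed as percent of vehicle control across doses.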

C3A cells [7] = assay: Cell viability; type: cell-based; details: Homo sapiens, 72 h, read-out: IC50 (cell viability)
Summary of the method: as §3

SNU-475 cells [8] = assay: Annexin-V/PI staining; type: cell-based, human; details: SNU-475, annexin-V/PI
Summary of the method: as §1

SNU-475 cells [9] = assay: Transwell cell migration assay, SNU-475; type: cell-based, human; details: SNU-475, 1/2 IC50, 24 h, vs vehicle control
Summary of the method: as §2

[10] = fluorescence quenching, modified Stern-Volmer

Row | Compound | Kd (MARK4 [1]) | KSV (MARK4 [1]; fluorescence quenching) | n (number of binding sites) (MARK4 [1]; [10]) | ATPase activity of MARK4 (MARK4 [2]) | other results
1 | COc1cc(C(=O)N/N=C2\C(=O)Nc3c(C)cc(C)cc32)ccc1O [VI-5, (Z)-N′-(5,7-Dimethyl-2-oxoindolin-3-ylidene)-4-hydroxy-3-methoxybenzohydrazide] | 40 µM | 1.0 × 10^5 M^–1 | 0.8404 | decreased considerably | 
2 | COc1cc(C(=O)N/N=C2\C(=O)Nc3ccc(Cl)cc32)ccc1O [VI-6, (Z)-N′-(5-Chloro-2-oxoindolin-3-ylidene)-4-hydroxy-3-methoxybenzohydrazide] | 1.57 µM | 1.4 × 10^5 M^–1 | 1.135 |  | 
3 | COc1cc(C(=O)N/N=C2\C(=O)Nc3ccc(Br)cc32)ccc1O [VI-7, (Z)-N′-(5-Bromo-2-oxoindolin-3-ylidene)-4-hydroxy-3-methoxybenzohydrazide] | 3.01 µM | 1.7 × 10^5 M^–1 | 1.067 |  | 
4 | COc1cc(C(=O)N/N=C2\C(=O)Nc3c2cccc3[N+](=O)[O-])ccc1O [VI-8, (Z)-4-Hydroxy-3-methoxy-N′-(7-nitro-2-oxoindolin-3-ylidene)benzohydrazide] | 76.3 µM | 0.6 × 10^5 M^–1 | 0.8606 |  | 
5 | COc1cc(C(=O)N/N=C2\C(=O)Nc3c(Cl)cccc32)ccc1O [VI-9, (Z)-N′-(7-Chloro-2-oxoindolin-3-ylidene)-4-hydroxy-3-methoxybenzohydrazide] | 6.76 µM | 1.0 × 10^5 M^–1 | 1.047 | decreased considerably | Tau phosphorylation [3]: decreased the tau phosphorylation; Apoptosis induction (C3A cells [4]): strongly promote early apoptosis; Cell migration (C3A cells [5]): significantly decreased the migration; IC50 (SNU-475 cells [6]): 4.35 µM; Cytotoxicity on noncancerous HEK293 cells (HEK293 cells): did not exhibit cytotoxicity; IC50 (MARK4 [2]): 7.16 µM; IC50 (C3A cells [7]): 6.96 µM; Apoptosis induction (SNU-475 cells [8]): strongly promote early apoptosis; Cell migration (SNU-475 cells [9]): significantly decreased the migration
6 | COc1cc(C(=O)N/N=C2\C(=O)Nc3cc(Cl)c(F)cc32)ccc1O [VI-10, (Z)-N′-(6-Chloro-5-fluoro-2-oxoindolin-3-ylidene)-4-hydroxy-3-methoxybenzohydrazide] | 12.7 µM | 0.8 × 10^5 M^–1 | 1.006 |  | 
7 | (Z)-N′-(6-Fluoro-2-oxoindolin-3-ylidene)-4-hydroxy-3-methoxybenzohydrazide [VI-11] |  | 1.4 × 10^5 M^–1 | 1.015 |  | Ka (binding constant) (MARK4 [1]; fluorescence quenching, modified Stern-Volmer, excitation 280 nm): 1.56 × 10^5 M^–1

Further compounds by falling Kd (MARK4 [1]), results first:

Row | Kd (MARK4 [1]) | KSV (MARK4 [1]; fluorescence quenching) | n (number of binding sites) (MARK4 [1]; [10]) | ATPase activity of MARK4 (MARK4 [2]) | Compound | other results
8 | 1.12 µM | 1.8 × 10^5 M^–1 | 1.141 |  | COc1cc(C(=O)N/N=C2\C(=O)Nc3cc(Cl)ccc32)ccc1O [VI-4, (Z)-N′-(6-Chloro-2-oxoindolin-3-ylidene)-4-hydroxy-3-methoxybenzohydrazide] | 
9 | 0.735 µM | 1.8 × 10^5 M^–1 | 1.199 |  | COc1cc(C(=O)N/N=C2\C(=O)Nc3cc(F)ccc32)ccc1O [VI-14, (Z)-N′-(6-Fluoro-2-oxoindolin-3-ylidene)-4-hydroxy-3-methoxybenzohydrazide] | 
10 | 0.725 µM | 3.7 × 10^5 M^–1 | 1.145 | decreased considerably | COc1cc(C(=O)N/N=C2\C(=O)Nc3ccc(C)cc32)ccc1O [VI-2, (Z)-4-Hydroxy-3-methoxy-N′-(5-methyl-2-oxoindolin-3-ylidene)benzohydrazide] | 
11 | 0.179 µM | 3.9 × 10^5 M^–1 | 1.241 |  | COc1cc(C(=O)N/N=C2\C(=O)Nc3ccccc32)ccc1O [VI-1, (Z)-4-Hydroxy-3-methoxy-N′-(2-oxoindolin-3-ylidene)benzohydrazide] | 
12 | 0.0444 µM | 3.8 × 10^5 M^–1 | 1.367 | decreased considerably | COc1ccc2c(c1)/C(=N/NC(=O)c1ccc(O)c(OC)c1)C(=O)N2 [VI-3, (Z)-4-Hydroxy-3-methoxy-N′-(5-methoxy-2-oxoindolin-3-ylidene)benzohydrazide] | 
13 | 0.0375 µM | 0.8 × 10^5 M^–1 | 1.517 |  | COc1ccc2c(c1)NC(=O)/C2=N\NC(=O)c1ccc(O)c(OC)c1 [VI-13, (Z)-4-Hydroxy-3-methoxy-N′-(6-methoxy-2-oxoindolin-3-ylidene)benzohydrazide] | 
